Test results: PMC8208316 (Chemical Science, 2021)
“And” between values parts separate entries of the source, which are not always exact repeats. Identical values can stand only once. One block for each compound: values may come before it.

Columns and labels:
H9c2 cardiac myoblasts [1] = assay: Protection from H2O2-mediated oxidative stress, CCK-8 viability assay; type: cell-based, rat
[2] = COS release in the presence of thiols by membrane inlet mass-spectrometry; type: physicochemical; conditions: 50 μM precursor, NAC 0.25 mM, PBS pH 7.4, 37 °C
[3] = Decomposition of precursors in the presence of thiol; type: physicochemical
Kinetics of RSSH release = type: physicochemical; conditions: for half-life at 100 µM: phosphate buffered saline with MMTS (1 mM) as RSSH trap, pH 7.4; for phenol byproduct 4a–f yield: precursor 100 μM, MMTS 1 mM, pH 7.4 PBS containing DTPA, HPLC
Method in brief: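 Test compound (100 μM) incubated at 37 °C with MMTS (1 mM) as RSSH trap in PBS (pH 7.4, 100 mM) containing DTPA (100 μM). Timed aliquots quenched with 0.1% formic acid and analysed by HPLC: precursor at 240 nm, phenol at 275 nm. First-order rate constants from single-exponential fits; average of three experiments.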

H9c2 cardiac myoblasts [4] = assay: Protection from H2O2-mediated oxidative stress, Sytox green viability assay; type: cell-based, rat; conditions: pretreatment 4 and 8 h, then H2O2 200 μM
H9c2 cardiac myoblasts [5] = assay: Intracellular sulfane sulfur detection using the SSP4 probe; type: cell-based, rat
Method in brief: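 H9c2 cells loaded with SSP4 (20 μM) plus CTAB (500 μM) for 20 min, then washed with serum-free medium. Test compound added at 0–200 μM. Plate-reader fluorescence (ex 482 nm, em 515 nm) read at set times over 3 h and normalised to the 0 μM value at each time. Mean ± SEM, n = 3 per group, three independent experiments.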

[6] = 10 equiv. MMTS, PBS pH 7.4, 100 mM, 37 °C

Compound: Oc1ccccc1 [phenol, reference compound]
protection against H2O2-mediated toxicity (cell viability, CCK-8) (H9c2 cardiac myoblasts [1]; 50 μM for 4 and 8 h, then H2O2 200 μM 2 h): no protective effect

Compound: COC(=O)C(NC(C)=O)C(C)(C)SSC(=O)OCc1ccccc1 (stereo not drawn) [compound 8]
COS generation in the presence of NAC (comparison) [2]: slower COS generation
decomposition rate in the presence of thiol with respect to 1a ([3]; in the presence of thiol): about six times slower
half-life at 100 µM (Kinetics of RSSH release): 2240 ± 94 min

Compound: COC(=O)C(CSSSCC(NC(C)=O)C(=O)OC)NC(C)=O [N-Ac-OMe-Cys-(S)3, N-acetyl O-methyl cysteine trisulfide, reference compound]
SSP4 fluorescence signal in H9c2 cells compared with 1a (H9c2 cardiac myoblasts [5]): higher fluorescence signal

Continued, in another order:

COS production with respect to precursor 13 [2]: approximately 20%
formation of byproduct 9a (indication of RSSH yield) ([3]; 5 equiv. N-acetylcysteine methyl ester): 53%
k, disappearance of precursor (first-order) (Kinetics of RSSH release; [6]): 0.00539 min⁻¹
k, formation of phenol (first-order) (Kinetics of RSSH release; [6]): 0.00533 min⁻¹
half-life at 100 µM (Kinetics of RSSH release): 129 ± 2 min
phenol byproduct 4a–f yield (Kinetics of RSSH release; 37 °C): 92% and 92 ± 2%
Compound: COC(=O)C(NC(C)=O)C(C)(C)SSC(=O)Oc1ccccc1 (stereo not drawn) [1a]
protection against H2O2-mediated toxicity (cell viability, CCK-8) (H9c2 cardiac myoblasts [1]; pretreatment 5 μM for 8 h, then H2O2 200 μM): shows protection
protection against H2O2-mediated toxicity (cell viability, CCK-8) (H9c2 cardiac myoblasts [1]; pretreatment 4 h (0–50 μM), then H2O2 200 μM 2 h): dose-dependent decrease of H2O2-induced toxicity
protection against H2O2-mediated toxicity (Sytox) (H9c2 cardiac myoblasts [4]): consistently shows protective effects
SSP4 fluorescence signal (intracellular sulfane sulfur) (H9c2 cardiac myoblasts [5]; 50 μM): did not observe a significant increase
SSP4 fluorescence intensity (intracellular sulfane sulfur) (H9c2 cardiac myoblasts [5]; 100 and 200 μM, over 3 h): dose-dependent increases in fluorescence intensity

half-life at 100 µM (Kinetics of RSSH release): 137 ± 4 min
phenol byproduct 4a–f yield (Kinetics of RSSH release; 37 °C): 93 ± 4%
Compound: COC(=O)C(NC(C)=O)C(C)(C)SSC(=O)Oc1ccc(C)cc1 (stereo not drawn) [1b]

half-life at 100 µM (Kinetics of RSSH release): 28 ± 1 min
phenol byproduct 4a–f yield (Kinetics of RSSH release; 37 °C): 97 ± 2%
Compound: COC(=O)C(NC(C)=O)C(C)(C)SSC(=O)Oc1ccc(C#N)cc1 (stereo not drawn) [1f]

half-life at 100 µM (Kinetics of RSSH release): 96 ± 3 min
phenol byproduct 4a–f yield (Kinetics of RSSH release; 37 °C): 96 ± 6%
Compound: COC(=O)C(NC(C)=O)C(C)(C)SSC(=O)Oc1ccc(F)cc1 (stereo not drawn) [1d]

half-life at 100 µM (Kinetics of RSSH release): 147 ± 2 min
phenol byproduct 4a–f yield (Kinetics of RSSH release; 37 °C): 92 ± 1%
Compound: COC(=O)C(NC(C)=O)C(C)(C)SSC(=O)Oc1ccc(OC)cc1 (stereo not drawn) [1c]
